pIC50: −log10 of the molar value. In brackets after ≈: the same amount, converted by molar mass. Blank lines part the entries; values can stand above or below the compound they belong to.
Legend:
Streptococcus pyogenes [1] = assay: Bactericidal activity against MLS-resistant Streptococcus pyogenes 01-968 expressing inducible ermB gene pretreated followed by subculture in absence of compound measured after 24 hrs; format: functional
In short: (§1)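 MBC assay. Following MIC determination by CLSI standard two-fold broth dilution, samples at 1–8 fold MIC were transferred to fresh culture medium. They were subcultured for 24 h without antibiotic. Isolates were identified by 16S rDNA sequencing. S. aureus ATCC 29213 was used as a control strain.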

Rattus norvegicus = assay: Ratio of test compound half life to telithromycin half life in Sprague-Dawley rat at 20 mg/kg, po after 0.25 to 24 hrs by LC-MS/MS analysis; format: ADME, organism-based; conditions: in vivo
Streptococcus pneumoniae [2] = assay: Antibacterial activity against penicillin-susceptible Streptococcus pneumoniae PU 09 expressing mef gene assessed as reduction in microbial growth by CLSI based two-fold broth dilution method; format: functional
Streptococcus pyogenes [3] = assay: Antibacterial activity against MLS-resistant Streptococcus pyogenes 01-968 expressing inducible ermB gene assessed as reduction in microbial growth by CLSI based two-fold broth dilution method; format: functional
Streptococcus pyogenes [4] = assay: Selectivity ratio of MBC to MIC for MLS-resistant Streptococcus pyogenes 12-206 expressing constitutive ermA gene; format: functional
In short: (§2)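 MBC/MIC ratio. MIC was measured by CLSI standard two-fold broth dilution. MBC was measured by transferring samples at 1–8 fold MIC to culture medium and subculturing for 24 h without antibiotic. Isolates were identified by 16S rDNA sequencing.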

[5] = AUCinfinity in Sprague-Dawley rat at 20 mg/kg, po after 0.25 to 24 hrs by LC-MS/MS analysis; format: ADME, organism-based; parameters: dose 20 mg/kg, time infinity, route oral; conditions: Sprague-Dawley, in vivo
In short: (§3)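 Male SD rats were given a single 20 mg/Kg oral dose. Blood was sampled at 0.25, 0.5, 1, 2, 4, 6, 8 and 24 h and centrifuged at 2500 g for 5 min at 4 °C. Drug levels were quantified by LC-MS/MS. t1/2, Cmax, Tmax, CL, MRT and AUC were calculated from the concentration–time data.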

[6] = Half life in Sprague-Dawley rat at 20 mg/kg, po after 0.25 to 24 hrs by LC-MS/MS analysis; format: ADME, organism-based; conditions: in vivo; in short: as §3
Streptococcus pneumoniae [7] = assay: Bactericidal activity against penicillin-susceptible Streptococcus pneumoniae PU 09 expressing mef gene pretreated followed by subculture in absence of compound measured after 24 hrs; format: functional
In short: (§4)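 Isolates were identified by 16S rDNA sequencing. MIC was determined by CLSI-recommended two-fold broth dilution. For MBC, samples from 1–8 fold MIC were transferred to culture medium and subcultured for 24 h without antibiotic.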

Staphylococcus aureus [8] = assay: Antibacterial activity against MLS-resistant Staphylococcus aureus PU 32 expressing inducible ermA gene assessed as reduction in microbial growth by CLSI based two-fold broth dilution method; format: functional
Haemophilus influenzae [9] = assay: Selectivity ratio of MBC to MIC for azithromycin-susceptible Haemophilus influenzae ATCC 49247; format: functional; in short: as §4
Staphylococcus aureus [10] = assay: Antibacterial activity against MLS-resistant Staphylococcus aureus PU 20 expressing constitutive ermC gene assessed as reduction in microbial growth by CLSI based two-fold broth dilution method; format: functional
[11] = AUC (0 to t) in Sprague-Dawley rat at 20 mg/kg, po after 0.25 to 24 hrs by LC-MS/MS analysis; format: ADME, organism-based; parameters: time upper 24 hr, dose 20 mg/kg, time lower 0.25 hr, route oral; conditions: in vivo; in short: as §3
Streptococcus pyogenes [12] = assay: Selectivity ratio of MBC to MIC for MLS-resistant Streptococcus pyogenes 01-968 expressing inducible ermB gene; format: functional; in short: as §2
Haemophilus influenzae [13] = assay: Bactericidal activity against azithromycin-susceptible Haemophilus influenzae ATCC 49247 pretreated followed by subculture in absence of compound measured after 24 hrs; format: functional; in short: as §4
Streptococcus pyogenes [14] = assay: Antibacterial activity against Streptococcus pyogenes 12-207 expressing mef gene assessed as reduction in microbial growth by CLSI based two-fold broth dilution method; format: functional
[15] = Ratio of test compound MRT to telithromycin MRT in Sprague-Dawley rat at 20 mg/kg, po after 0.25 to 24 hrs by LC-MS/MS analysis; format: ADME, organism-based; conditions: in vivo
Moraxella catarrhalis [16] = assay: Bactericidal activity against erythromycin-susceptible Moraxella catarrhalis 13L332 pretreated followed by subculture in absence of compound measured after 24 hrs; format: functional; in short: as §4
Streptococcus pneumoniae [17] = assay: Antibacterial activity against Streptococcus pneumoniae 07P390 expressing constitutive ermB gene assessed as reduction in microbial growth by CLSI based two-fold broth dilution method; format: functional
Streptococcus pyogenes [18] = assay: Antibacterial activity against MLS-resistant Streptococcus pyogenes 12-206 expressing constitutive ermA gene assessed as reduction in microbial growth by CLSI based two-fold broth dilution method; format: functional
[19] = MRT in Sprague-Dawley rat at 20 mg/kg, po after 0.25 to 24 hrs by LC-MS/MS analysis; format: ADME, organism-based; conditions: in vivo; in short: as §3
Streptococcus pyogenes [20] = assay: Selectivity ratio of MBC to MIC for Streptococcus pyogenes 12-207 expressing mef gene; format: functional; in short: as §4
Haemophilus influenzae [21] = assay: Antibacterial activity against azithromycin-susceptible Haemophilus influenzae ATCC 49247 assessed as reduction in microbial growth by CLSI based two-fold broth dilution method; format: functional
[22] = Systemic plasma clearance in Sprague-Dawley rat at 20 mg/kg, po after 0.25 to 24 hrs by LC-MS/MS analysis; format: ADME, organism-based; in short: as §3
Staphylococcus aureus [23] = assay: Bactericidal activity against MLS/methicillin-resistant Staphylococcus aureus PU 32 expressing inducible ermA gene pretreated followed by subculture in absence of compound measured after 24 hrs; format: functional; in short: as §1
Cytochrome P450 3A4 [24] = molecular target: T1, Cytochrome P450 3A4 (Homo sapiens, UniProt P08684); assay: Inhibition of CYP3A4 in human liver microsomes assessed as reduction in metabolite formation using midazolam as substrate incubated for 10 mins in presence of NADPH by HPLC based mass spectrometric method; format: ADME
In short: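 Human liver microsome CYP3A4 with midazolam substrate in 0.1 M potassium phosphate buffer was prewarmed at 37 °C for 5 min. Compound and 25 mM NADPH solution (stock) were added, then incubated at 37 °C for 10 min. Ketoconazole served as the positive inhibitor. Metabolite was measured by UPLC–triple quadrupole MS as the metabolite/internal standard peak area ratio, and IC50 was derived by curve fitting.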

Streptococcus pneumoniae [25] = assay: Bactericidal activity against erythromycin-susceptible Streptococcus pneumoniae ATCC49619 pretreated followed by subculture in absence of compound measured after 24 hrs; format: functional; in short: as §4
Streptococcus pneumoniae [26] = assay: Selectivity ratio of MBC to MIC for penicillin-susceptible Streptococcus pneumoniae PU 09 expressing mef gene; format: functional; in short: as §4
Moraxella catarrhalis [27] = assay: Antibacterial activity against erythromycin-susceptible Moraxella catarrhalis 13L332 assessed as reduction in microbial growth by CLSI based two-fold broth dilution method; format: functional
[28] = Tmax in Sprague-Dawley rat at 20 mg/kg, po after 0.25 to 24 hrs by LC-MS/MS analysis; format: ADME, organism-based; conditions: in vivo; in short: as §3
Streptococcus pyogenes [29] = assay: Bactericidal activity against Streptococcus pyogenes 12-207 expressing mef gene pretreated followed by subculture in absence of compound measured after 24 hrs; format: functional; in short: as §4
Streptococcus pneumoniae [30] = assay: Antibacterial activity against erythromycin-susceptible Streptococcus pneumoniae ATCC49619 assessed as reduction in microbial growth by CLSI based two-fold broth dilution method; format: functional
Streptococcus pneumoniae [31] = assay: Bactericidal activity against Streptococcus pneumoniae 07P390 expressing constitutive ermB gene pretreated followed by subculture in absence of compound measured after 24 hrs; format: functional; in short: as §4
Staphylococcus aureus [32] = assay: Selectivity ratio of MBC to MIC for MLS/methicillin-resistant Staphylococcus aureus PU 32 expressing inducible ermA gene; format: functional; in short: as §2
Streptococcus pyogenes [33] = assay: Bactericidal activity against MLS-resistant Streptococcus pyogenes 12-206 expressing constitutive ermA gene pretreated followed by subculture in absence of compound measured after 24 hrs; format: functional; in short: as §1
Moraxella catarrhalis [34] = assay: Selectivity ratio of MBC to MIC for erythromycin-susceptible Moraxella catarrhalis 13L332; format: functional; in short: as §4
Streptococcus pneumoniae [35] = assay: Selectivity ratio of MBC to MIC for Streptococcus pneumoniae 07P390 expressing constitutive ermB gene; format: functional; in short: as §4
Staphylococcus aureus [36] = assay: Bactericidal activity against MLS-resistant Staphylococcus aureus PU 20 expressing constitutive ermC gene pretreated followed by subculture in absence of compound measured after 24 hrs; format: functional; in short: as §1
[37] = Cmax in Sprague-Dawley rat at 20 mg/kg, po after 0.25 to 24 hrs by LC-MS/MS analysis; format: ADME, organism-based; parameters: dose 20 mg/kg, route oral; conditions: in vivo; in short: as §3
Cytochrome P450 3A4 [38] = molecular target: T1, Cytochrome P450 3A4; assay: Inhibition of CYP3A4 (unknown origin); format: ADME

T1 sequence (P08684 whole entry): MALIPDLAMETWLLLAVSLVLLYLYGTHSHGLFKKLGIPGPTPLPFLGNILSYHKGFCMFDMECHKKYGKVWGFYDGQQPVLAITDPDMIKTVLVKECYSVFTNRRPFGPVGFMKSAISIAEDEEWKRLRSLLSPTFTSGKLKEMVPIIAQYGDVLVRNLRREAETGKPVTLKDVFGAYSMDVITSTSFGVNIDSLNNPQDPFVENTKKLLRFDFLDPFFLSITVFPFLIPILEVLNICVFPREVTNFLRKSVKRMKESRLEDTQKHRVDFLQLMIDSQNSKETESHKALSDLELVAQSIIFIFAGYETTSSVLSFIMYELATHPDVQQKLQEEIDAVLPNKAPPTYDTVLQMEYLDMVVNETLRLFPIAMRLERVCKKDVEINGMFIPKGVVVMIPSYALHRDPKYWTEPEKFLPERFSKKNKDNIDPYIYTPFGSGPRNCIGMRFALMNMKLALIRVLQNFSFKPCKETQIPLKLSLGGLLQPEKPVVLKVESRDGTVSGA

Structure (SMILES): CC[C@H]1OC(=O)[C@@](C)(F)C(=O)[C@H](C)[C@@H](O[C@@H]2O[C@H](C)C[C@H](N(C)C)[C@H]2O)[C@](C)(OC)C[C@@H](C)/C(=N\OCC#Cc2ccc3c(c2)c(=O)c(C(N)=O)cn3CC)[C@H](C)[C@H]2OC(=O)O[C@@]21C
- MBC (Streptococcus pyogenes [1]): > 0.016 µg/mL
- Ratio (Rattus norvegicus): 2.5 to 3.6
- MIC (Streptococcus pneumoniae [2]): 0.25 µg/mL
- MIC (Streptococcus pyogenes [3]): ≤ 0.002 µg/mL
- Selectivity ratio (Streptococcus pyogenes [4]): >8
- AUC(0-inf) [5]: 281 ng·h/mL
- half-life [6]: 3.2 h
- MBC (Streptococcus pneumoniae [7]): 0.5 µg/mL (≈ 0.556 µM)
- MIC (Staphylococcus aureus [8]): 1 µg/mL
- Selectivity ratio (Haemophilus influenzae [9]): 2
- MIC (Staphylococcus aureus [10]): 128 µg/mL
- AUC(0-t) [11]: 228 ng·h/mL
- Selectivity ratio (Streptococcus pyogenes [12]): >8
- MBC (Haemophilus influenzae [13]): 32 µg/mL (≈ 35.6 µM)
- MIC (Streptococcus pyogenes [14]): 0.125 µg/mL
- Ratio [15]: 2.3 to 2.6
- MBC (Moraxella catarrhalis [16]): 32 µg/mL (≈ 35.6 µM)
- MIC (Streptococcus pneumoniae [17]): 0.125 µg/mL
- MIC (Streptococcus pyogenes [18]): 0.125 µg/mL
- MRT [19]: 8.53 h
- Selectivity ratio (Streptococcus pyogenes [20]): 4
- MIC (Haemophilus influenzae [21]): 16 µg/mL
- CL/F [22]: 1190 mL/min/kg
- MBC (Staphylococcus aureus [23]): 8 µg/mL (≈ 8.9 µM)
- pIC50 (Cytochrome P450 3A4 [24]): 5.14
- MBC (Streptococcus pneumoniae [25]): ≤ 0.008 µg/mL
- Selectivity ratio (Streptococcus pneumoniae [26]): 2
- MIC (Moraxella catarrhalis [27]): 4 µg/mL
- Tmax [28]: 7 h
- MBC (Streptococcus pyogenes [29]): 0.5 µg/mL (≈ 0.556 µM)
- MIC (Streptococcus pneumoniae [30]): ≤ 0.008 µg/mL
- MBC (Streptococcus pneumoniae [31]): > 1 µg/mL
- Selectivity ratio (Staphylococcus aureus [32]): 8
- MBC (Streptococcus pyogenes [33]): > 1 µg/mL
- Selectivity ratio (Moraxella catarrhalis [34]): 8
- Selectivity ratio (Streptococcus pneumoniae [35]): >8
- MBC (Staphylococcus aureus [36]): > 256 µg/mL
- Cmax [37]: 43.5 ng/mL

- pIC50 (Cytochrome P450 3A4 [38]): 5.57
Structure (SMILES): CC[C@H]1OC(=O)[C@H](C)C(=O)[C@H](C)[C@@H](O[C@@H]2O[C@H](C)C[C@H](N(C)C)[C@H]2O)[C@](C)(OCC=Cc2cnc3ccccc3c2)C[C@@H](C)C(=O)[C@H](C)[C@H]2NC(=O)O[C@@]21C [CETHROMYCIN]

From ChEMBL document CHEMBL4346654 (Eur J Med Chem, 2019)
